IC50 data for two molecules are collected here from ChEMBL document CHEMBL2331231, “Arylsulfonamide inhibitors of aggrecanases as potential therapeutic agents for osteoarthritis: synthesis and biological evaluation” (Eur J Med Chem, 2013).

One test addresses T1, Interstitial collagenase (Homo sapiens, UniProt P03956).
T1 sequence (P03956 whole entry): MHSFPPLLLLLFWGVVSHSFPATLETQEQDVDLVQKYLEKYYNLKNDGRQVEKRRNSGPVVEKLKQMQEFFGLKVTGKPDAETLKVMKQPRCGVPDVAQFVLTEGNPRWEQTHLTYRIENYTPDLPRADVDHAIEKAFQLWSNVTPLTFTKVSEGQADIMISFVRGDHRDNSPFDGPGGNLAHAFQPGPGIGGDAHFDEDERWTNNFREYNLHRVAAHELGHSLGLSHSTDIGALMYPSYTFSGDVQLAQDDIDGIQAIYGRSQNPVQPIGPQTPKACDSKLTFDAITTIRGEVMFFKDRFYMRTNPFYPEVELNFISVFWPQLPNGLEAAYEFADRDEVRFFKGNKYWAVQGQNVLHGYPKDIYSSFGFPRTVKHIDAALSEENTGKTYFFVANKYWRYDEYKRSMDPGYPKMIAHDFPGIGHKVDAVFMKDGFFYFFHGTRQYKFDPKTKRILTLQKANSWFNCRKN
Nature of the test: Inhibition of human recombinant MMP1 using Mca-Lys-Pro- Leu-Gly-Leu-Dap(Dnp)-Ala-Arg-NH2 as substrate incubated for 2 hrs prior to substrate addition measured every 15 secs for 15 mins by fluorometric analysis. The method, boiled down: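 Proenzymes were APMA-activated: MMP-1 with 2 mM for 2 h, MMP-2 with 2 mM for 1 h, both at 37 °C. Final enzyme levels were 2.0 nM MMP-1, 0.5 nM MMP-2 and 1.0 nM MMP-14cd. Each was preincubated with inhibitor at seven concentrations for 2 h at 25 °C in Tris pH 7.5 buffer with 1% DMSO.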

The target in test [1] is Matrix metalloproteinase-14 (Homo sapiens, UniProt P50281). Nature of the test: Inhibition of human recombinant MMP14 catalytic domain using Mca-Lys-Pro- Leu-Gly-Leu-Dap(Dnp)-Ala-Arg-NH2 as substrate incubated for 2 hrs prior to substrate addition measured every 15 secs for 15 mins by fluorometric analysis. In a few lines:
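Proenzymes were APMA-activated: MMP-1 with 2 mM for 2 h, MMP-2 with 2 mM for 1 h, both at 37 °C. Final enzyme levels were 2.0 nM MMP-1, 0.5 nM MMP-2 and 1.0 nM MMP-14cd. Each was preincubated with inhibitor at seven concentrations for 2 h at 25 °C in Tris pH 7.5 buffer with 1% DMSO. Mca-KPLGL-Dap(Dnp)-AR-NH2 (2 μM final) was added and read at ex 325/em 395 nm, in duplicate; IC50 was fitted from initial velocities.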

For test [2], the target named is T2, A disintegrin and metalloproteinase with thrombospondin motifs 4 (Homo sapiens, UniProt O75173).
T2 sequence (O75173 whole entry): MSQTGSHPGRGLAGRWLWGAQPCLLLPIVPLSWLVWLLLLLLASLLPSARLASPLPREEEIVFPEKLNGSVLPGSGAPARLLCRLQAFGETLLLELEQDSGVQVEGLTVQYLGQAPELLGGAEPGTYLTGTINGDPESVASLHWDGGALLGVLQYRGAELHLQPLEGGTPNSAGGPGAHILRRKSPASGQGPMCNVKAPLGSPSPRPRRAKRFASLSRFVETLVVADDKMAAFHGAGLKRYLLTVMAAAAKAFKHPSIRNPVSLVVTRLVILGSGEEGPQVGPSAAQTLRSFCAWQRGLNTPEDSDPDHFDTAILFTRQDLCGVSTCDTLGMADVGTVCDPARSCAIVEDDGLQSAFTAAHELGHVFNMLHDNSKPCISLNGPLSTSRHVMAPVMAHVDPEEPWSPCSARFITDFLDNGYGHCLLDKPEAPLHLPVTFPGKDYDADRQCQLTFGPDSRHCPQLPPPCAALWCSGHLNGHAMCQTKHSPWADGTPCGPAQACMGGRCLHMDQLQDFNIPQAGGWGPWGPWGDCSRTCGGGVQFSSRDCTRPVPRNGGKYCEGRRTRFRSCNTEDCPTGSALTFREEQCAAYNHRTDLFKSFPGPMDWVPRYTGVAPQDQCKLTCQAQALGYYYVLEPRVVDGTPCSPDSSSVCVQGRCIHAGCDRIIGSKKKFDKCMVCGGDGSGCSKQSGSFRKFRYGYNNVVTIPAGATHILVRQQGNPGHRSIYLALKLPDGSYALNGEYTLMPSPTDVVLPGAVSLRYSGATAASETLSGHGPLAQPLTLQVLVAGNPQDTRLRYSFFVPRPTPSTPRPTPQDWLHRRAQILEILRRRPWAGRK
The test can be described thus: Inhibition of human recombinant ADAMTS4 expressed in HEk293 cells using FAM-AEwLQGRPISIAK-TAMRA as substrate measured for 15 mins by fluorometric analysis.

On to `O=C(CNS(=O)(=O)c1ccc(OCc2ccc(F)cc2Cl)cc1)NO`, for which the 50% inhibitory concentration (IC50) – broadly, the concentration that gives 50% inhibition – at Interstitial collagenase was more than 5 µM; in test [1], 3.7 µM; in test [2], 0.08 µM.

In the case of `O=C(CNS(=O)(=O)c1ccc(OCc2ccccc2)cc1)NO`, the IC50 on Interstitial collagenase was 27 µM; in test [1], 0.31 µM; in test [2], 3.5 µM.
